For data set [1], the system named is Mycobacterium tuberculosis. In words: Antibacterial activity against Mycobacterium tuberculosis. The data set is classed as functional. A digest of the protocol:
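M. tuberculosis broth cultures grown in 96-well microtitre plates with drug. Growth read indirectly by metabolic reduction of fluorescent Alamar blue. MIC taken as the minimum drug concentration giving 50% inhibition of growth.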

The subject of data set [2] is Staphylococcus aureus. Put plainly: Antibacterial activity against Staphylococcus aureus ATCC 29213. The data set is classed as functional, organism-based.
Data set [3] in a line: Cytotoxicity against HEPG2 cells. The data set is classed as cell-based. The following applies: human; for cytotoxicity: read-out: Inhibition; for CC50: read-out: TC50 (the source's name).
The nature of data set [4]: Permeability across artificial cell membrane. The conditions noted are these: for Papp: not told, read-out: permeability. Type of data set: ADME. A digest of the protocol:
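High-throughput artificial membrane assay measuring passive diffusion of compound across a phospholipid monolayer.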

Setting [5] is: Mycobacterium tuberculosis, read-out: MIC.

SMILES strings stand for the structures. Converted amounts (≈) assume the structure as drawn. The source made the active and inactive calls. The rule behind the calls is not given here. Where only a bound is given, the exact number is not on record here.

By MIC is commonly meant the least concentration at which growth counts as inhibited. For `O=C(NCc1ccccc1)c1ccc(C2c3nc[nH]c3CCN2Cc2cccc(Cl)c2Cl)cc1` (configuration not stated), the MIC in data set [1] (setting [5]) was 32 µM (≈ 15.7 µg/mL).

With `COc1ccc(CNC(=O)c2ccc(C3c4nc[nH]c4CCN3Cc3cc(OC)c(OC)cc3OC)cc2)cc1` (configuration not stated), the MIC in data set [1] (setting [5]) was 63 µM (≈ 34.2 µg/mL). In data set [2], the outcome was Active. Further, in data set [3], the cytotoxicity was found to be 20% and the CC50 is > 11.5 µM.

On to `COc1ccc(CNC(=O)c2ccc(C3c4nc[nH]c4CCN3Cc3cccc(Cl)c3)cc2)cc1` (stereo in doubt; 8f), for which, in data set [3], the cytotoxicity came out at 25% and the CC50 is > 12.8 µM.

For the compound `COc1ccc(CNC(=O)c2ccc(C3c4nc[nH]c4CCN3c3ccc4ccccc4c3)cc2)cc1` (configuration not stated), the minimal inhibitory concentration (MIC) in data set [1] (setting [5]) turned out to be 32 µM (≈ 15.6 µg/mL). Moreover, in data set [3], the cytotoxicity was 25% and the CC50 was > 12.4 µM.

With `COc1ccc(CNC(=O)c2ccc(C3c4nc[nH]c4CCN3Cc3cccc(Cl)c3Cl)cc2)cc1` (stereo in doubt; 8e), in data set [1] (setting [5]), the MIC worked out at 32 µM (≈ 16.7 µg/mL).

Take `O=C(NCc1ccccc1)c1ccc(C2c3nc[nH]c3CCN2Cc2cccc(Cl)c2)cc1` (configuration not stated): the MIC in data set [1] (setting [5]) was determined as 32 µM (≈ 14.6 µg/mL).

Turning to `COc1ccc(CNC(=O)c2ccc(C3c4nc[nH]c4CCN3Cc3cccc(Cl)c3Cl)cc2)cc1` (stereo in doubt; 9b), the MIC in data set [1] came out at 63 µM (≈ 32.9 µg/mL). Besides, the permeability in data set [4] turned out to be 8 ×10⁻⁶ cm/s.

Take `O=C(NCc1ccccc1)c1ccc(C2c3nc[nH]c3CCN2c2ccc3ccccc3c2)cc1` (configuration not stated): the MIC in data set [1] (setting [5]) worked out at 16 µM (≈ 7.34 µg/mL). Also, in data set [3], the cytotoxicity is > 20% and the CC50 is > 13.2 µM.

As for `COc1ccc(CNC(=O)c2ccc(C3c4nc[nH]c4CCN3Cc3cccc(Cl)c3Cl)cc2)cc1` (stereo in doubt; 9a), the Papp in data set [4] was 8 ×10⁻⁶ cm/s.

The compound `COc1ccc(CNC(=O)c2ccc(C3c4nc[nH]c4CCN3Cc3cccc(Cl)c3)cc2)cc1` (stereo in doubt; 9c) registered an MIC in data set [1] of 32 µM (≈ 15.6 µg/mL). Besides, the permeability in data set [4] came out at 21 ×10⁻⁶ cm/s.

`COc1ccc(CNC(=O)c2ccc(C3c4nc[nH]c4CCN3Cc3cccc(Cl)c3)cc2)cc1` (stereo in doubt; 9d): in data set [1] (setting [5]), the MIC was 63 µM (≈ 30.7 µg/mL). For the same compound, the Papp in data set [4] is 21 ×10⁻⁶ cm/s.

For the origin of these results see ChEMBL document CHEMBL1147971, “Evaluation of N-(phenylmethyl)-4-[5-(phenylmethyl)-4,5,6,7-tetrahydro-1H-imidazo[4,5-c]pyridin-4-yl]benzamide inhibitors of Mycobacterium tuberculosis growth” (Bioorg Med Chem Lett, 2007).
